What all share (format): functional
The subject of assay [1] is Staphylococcus aureus. As to the kind of experiment: Antibacterial activity against Staphylococcus aureus XU21 by broth microdilution method. The procedure, abridged: (§1)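 Broth microdilution MICs per CLSI M07-A8 and M100-S20, run side by side on clinical MRSA isolate M05/0060, its plasmid-cured derivative M05/0060-C1, plasmid-free novobiocin-resistant recipient XU21 and transconjugant XU21-T1. Curing was by five serial 24 h passages in BHI broth at 43°C, 200 rpm. Transconjugants came from filter mating, selected on BHI agar with novobiocin 100 µg/ml plus chloramphenicol 30 µg/ml.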

The test system of assay [2] is Staphylococcus aureus. As to the kind of experiment: Antibacterial activity against Staphylococcus aureus XU21-T1 harboring cfr-encoding conjugative pSCFS7 and fexA by broth microdilution method. The procedure, abridged: as §1
On the technique in general: In broth dilution the organism is exposed to a series of concentrations in liquid medium.

Assay [3] has as its system Staphylococcus aureus. As to the kind of experiment: Antibacterial activity against pSCFS7-deficient methicillin-resistant Staphylococcus aureus M05/0060-C1 by broth microdilution method. The procedure, abridged: as §1
The subject of assay [4] is Staphylococcus aureus. The assay is described as follows: Antibacterial activity against methicillin-resistant Staphylococcus aureus M05/0060 harboring cfr-encoding conjugative pSCFS7 and fexA by broth microdilution method. The procedure, abridged:
as §1

Each structure is given as a SMILES string. Values after ≈ are worked out from the molar mass of the structure shown. Where only a bound is given, the exact number is not on record here.

The record followed here is ChEMBL document CHEMBL1687819, “Identification and characterization of the multidrug resistance gene cfr in a Panton-Valentine leukocidin-positive sequence type 8 methicillin-resistant Staphylococcus aureus IVa (USA300) isolate” (2010).

In the case of `O=C(N[C@H](CO)[C@H](O)c1ccc([N+](=O)[O-])cc1)C(Cl)Cl` [CHLORAMPHENICOL], the MIC (in general, the lowest concentration found to suppress growth) against Staphylococcus aureus [1] turned out to be 8 µg/mL (≈ 24.8 µM); against Staphylococcus aureus [2] it was 128 µg/mL (≈ 396 µM); in the assay with Staphylococcus aureus [3], 8 µg/mL (≈ 24.8 µM); in the assay on Staphylococcus aureus [4], 256 µg/mL (≈ 792 µM).

Take `CCC[C@@H]1C[C@@H](C(=O)N[C@@H]([C@H]2O[C@H](SC)[C@H](O)[C@@H](O)[C@H]2O)[C@H](C)Cl)N(C)C1` [CLINDAMYCIN]: the MIC against Staphylococcus aureus [1] is 0.25 µg/mL (≈ 0.588 µM); in the assay with Staphylococcus aureus [2], at least 128 µg/mL; against Staphylococcus aureus [3] it was 0.25 µg/mL (≈ 0.588 µM); against Staphylococcus aureus [4], at least 128 µg/mL.

As for `CC[C@H]1OC(=O)[C@H](C)[C@@H](O[C@H]2C[C@@](C)(OC)[C@@H](O)[C@H](C)O2)[C@H](C)[C@@H](O[C@@H]2O[C@H](C)C[C@H](N(C)C)[C@H]2O)[C@](C)(O)C[C@@H](C)C(=O)[C@H](C)[C@@H](O)[C@]1(C)O` [ERYTHROMYCIN], the MIC is 0.5 µg/mL (≈ 0.681 µM) in the assay on Staphylococcus aureus [1], 0.5 µg/mL (≈ 0.681 µM) against Staphylococcus aureus [2], at least 64 µg/mL against Staphylococcus aureus [3] and at least 64 µg/mL in the assay on Staphylococcus aureus [4].

As for `CS(=O)(=O)c1ccc([C@@H](O)[C@@H](CF)NC(=O)C(Cl)Cl)cc1` [FLORFENICOL], the MIC in the assay with Staphylococcus aureus [1] was 4 µg/mL (≈ 11.2 µM); in the assay on Staphylococcus aureus [2] it was 256 µg/mL (≈ 715 µM); in the assay on Staphylococcus aureus [3] it was 4 µg/mL (≈ 11.2 µM); against Staphylococcus aureus [4], 256 µg/mL (≈ 715 µM).

As to `CC(=O)NC[C@H]1CN(c2ccc(N3CCOCC3)c(F)c2)C(=O)O1` [LINEZOLID], the MIC against Staphylococcus aureus [1] amounted to 1 µg/mL (≈ 2.96 µM); with Staphylococcus aureus [3] it was 1 µg/mL (≈ 2.96 µM); against Staphylococcus aureus [4] it was 8 µg/mL (≈ 23.7 µM).

For the compound `Cc1onc(-c2ccccc2)c1C(=O)N[C@@H]1C(=O)N2[C@@H]1SC(C)(C)[C@@H]2C(=O)O` [OXACILLIN], the MIC with Staphylococcus aureus [1] was 0.12 µg/mL (≈ 0.299 µM); with Staphylococcus aureus [2] it was 0.12 µg/mL (≈ 0.299 µM); against Staphylococcus aureus [3], at least 32 µg/mL; in the assay on Staphylococcus aureus [4], at least 32 µg/mL.

For `C=C[C@]1(C)C[C@@H](OC(=O)CSCCN(CC)CC)[C@]2(C)[C@H](C)CC[C@]3(CCC(=O)[C@H]32)[C@@H](C)[C@@H]1O` [TIAMULIN], the MIC is 1 µg/mL (≈ 2.03 µM) in the assay with Staphylococcus aureus [1], at least 128 µg/mL against Staphylococcus aureus [2], 1 µg/mL (≈ 2.03 µM) with Staphylococcus aureus [3] and at least 128 µg/mL in the assay with Staphylococcus aureus [4].

Turning to `CC1=C\[C@@H](O)CC(=O)Cc2nc(co2)C(=O)N2CCC=C2C(=O)O[C@H](C(C)C)[C@H](C)/C=C/C(=O)NC\C=C\1` [VIRGINIAMYCIN FACTOR M1], the MIC was found to be 1 µg/mL (≈ 1.9 µM) in the assay with Staphylococcus aureus [1], 32 µg/mL (≈ 60.9 µM) against Staphylococcus aureus [2], 1 µg/mL (≈ 1.9 µM) with Staphylococcus aureus [3] and 32 µg/mL (≈ 60.9 µM) against Staphylococcus aureus [4].
